The source made the active and inactive calls. No cut-off for these calls is given here.
Assays:
[1] = biological target: T1, Oxytocin receptor (Homo sapiens, UniProt P30559); test: Displacement of [3H]AVP from human oxytocin receptor expressed in CHO cells; assay type: cell-based; conditions: read-out: Ki
T1 sequence (P30559 whole entry): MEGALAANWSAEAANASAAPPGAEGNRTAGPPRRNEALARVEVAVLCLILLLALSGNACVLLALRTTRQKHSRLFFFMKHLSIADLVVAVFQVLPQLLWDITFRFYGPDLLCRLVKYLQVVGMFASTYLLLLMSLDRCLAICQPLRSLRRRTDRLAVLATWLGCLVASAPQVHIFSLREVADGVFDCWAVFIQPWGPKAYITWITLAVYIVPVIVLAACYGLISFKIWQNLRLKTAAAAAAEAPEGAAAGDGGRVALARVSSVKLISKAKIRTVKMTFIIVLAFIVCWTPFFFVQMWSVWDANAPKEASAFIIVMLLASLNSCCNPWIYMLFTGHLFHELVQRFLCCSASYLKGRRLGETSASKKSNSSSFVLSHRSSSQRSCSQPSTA
In short: (§1)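 Membranes came from CHO cells stably expressing the human receptor; OT-R and V1a-R cells were treated overnight with 5 mM butyrate. Membrane protein was 10–15 μg (OT, V1a) or 5 μg (V2), incubated 30 min at 30 °C in 50 mM Tris-HCl, 5 mM MgCl2, 1 mg/mL BSA, pH 7.4, with 1–2 nM [3H]AVP and competitor 0.1 pM–100 μM. Nonspecific binding: 10 μM AVP. Filtration, then Ki via Cheng–Prusoff. Mean ± SEM of ≥3 experiments in triplicate.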

[2] = biological target: T2, Oxytocin receptor (Homo sapiens) (UniProt P30559); test: Activity at human oxytocin receptor expressed in CHO cells assessed as inositol phosphate accumulation at 1 uM; assay type: functional, cell-based
T2 sequence (whole entry): T1 sequence (P30559 whole entry)
In short: (§2)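 Agonist mode on CHO cells stably expressing human OT receptor: 30 min at 37 °C with ligand, 10 fM–100 μM, ≤1% final DMSO. IP1 accumulation was read by IP-One HTRF, ΔF from the 665/620 ratio. K_act is the EC50 from the sigmoidal fit. Emax is % of the 1 μM OT maximal response. Single-concentration lines are % of OT maximum, n = 2. Mean of ≥3 experiments in triplicate.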

[3] = biological target: T2, Oxytocin receptor (Homo sapiens); test: Activity at human oxytocin receptor expressed in CHO cells assessed as inhibition of agonist-induced inositol phosphate accumulation; assay type: functional, cell-based
[4] = biological target: T1, Oxytocin receptor; test: Activity at human oxytocin receptor expressed in CHO cells by NFAT-luciferase gene reporter assay; assay type: cell-based
[5] = biological target: T3, Vasopressin V1a receptor (Homo sapiens, UniProt P37288); test: Displacement of [3H]AVP from human vasopressin V1a receptor expressed in CHO cells; assay type: cell-based; conditions: read-out: Ki; in short: as §1
Target sequence in this assay (P37288 whole entry): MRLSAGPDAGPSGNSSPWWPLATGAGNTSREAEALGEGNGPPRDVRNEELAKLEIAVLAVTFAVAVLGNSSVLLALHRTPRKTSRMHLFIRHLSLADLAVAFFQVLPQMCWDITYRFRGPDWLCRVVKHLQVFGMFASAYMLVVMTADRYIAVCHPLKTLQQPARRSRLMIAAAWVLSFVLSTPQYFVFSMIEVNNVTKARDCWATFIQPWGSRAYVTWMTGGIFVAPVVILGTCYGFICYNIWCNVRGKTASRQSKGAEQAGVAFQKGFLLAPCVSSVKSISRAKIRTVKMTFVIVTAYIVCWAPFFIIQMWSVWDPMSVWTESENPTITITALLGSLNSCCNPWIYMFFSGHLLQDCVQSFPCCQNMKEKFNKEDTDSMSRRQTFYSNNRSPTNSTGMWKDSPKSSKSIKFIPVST

[6] = biological target: T3, Vasopressin V1a receptor; test: Activity at human vasopressin V1a receptor expressed in CHO cells assessed as inositol phosphate accumulation at 1 uM; assay type: functional, cell-based
In short: (§3)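 Human V1a-expressing CHO cells, 80000 cells/well, exposed to ligand for 30 min at 37 °C. IP1 was measured by HTRF IP-One. EC50 (K_act) from the dose–response curve. Emax is relative to the 1 μM AVP maximum. Weak responses are reported as % of AVP maximum at 1 μM ligand.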
Target sequence in this assay (P37288 whole entry, looked up): as the sequence (P37288 whole entry) above

[7] = biological target: T4, Vasopressin V2 receptor (Homo sapiens, UniProt P30518); test: Displacement of [3H]AVP from human vasopressin V2 receptor expressed in CHO cells; assay type: cell-based; conditions: read-out: Ki; in short: as §1
T4 sequence (P30518 whole entry): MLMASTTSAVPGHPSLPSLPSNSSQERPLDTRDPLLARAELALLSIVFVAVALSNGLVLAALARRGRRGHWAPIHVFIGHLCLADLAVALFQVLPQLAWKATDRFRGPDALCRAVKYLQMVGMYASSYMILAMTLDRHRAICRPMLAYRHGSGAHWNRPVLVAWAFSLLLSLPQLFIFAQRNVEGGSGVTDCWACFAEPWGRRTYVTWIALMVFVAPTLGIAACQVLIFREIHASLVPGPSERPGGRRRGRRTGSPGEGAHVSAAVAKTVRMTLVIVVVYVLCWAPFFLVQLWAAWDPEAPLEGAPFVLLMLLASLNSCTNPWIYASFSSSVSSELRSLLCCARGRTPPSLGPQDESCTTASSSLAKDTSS

[8] = biological target: T4, Vasopressin V2 receptor; test: Activity at human vasopressin V2 receptor expressed in CHO cells assessed as cAMP accumulation; assay type: functional, cell-based
In short: (§4)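 V2-R agonism in CHO cells at 1000 cells/well, stimulated 30 min at 37 °C in D-MEM containing 0.1 mM Ro-20-1724 and 1 mg/mL BSA. cAMP was read by cAMP dynamic 2 HTRF. K_act from the sigmoidal fit. Emax is % of the 0.1 μM AVP response. Single-concentration values are % of AVP maximum.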

[9] = biological target: T4, Vasopressin V2 receptor; test: Activity at human vasopressin V2 receptor expressed in CHO cells assessed as cAMP accumulation at 1 uM; assay type: functional, cell-based; in short: as §4
[10] = biological target: T3, Vasopressin V1a receptor; test: Activity at human vasopressin V1a receptor expressed in CHO cells by NFAT-luciferase gene reporter assay; assay type: cell-based
Target sequence in this assay (P37288 whole entry): as the sequence (P37288 whole entry) above

[11] = biological target: T3, Vasopressin V1a receptor; test: Activity at human vasopressin V1a receptor expressed in CHO cells assessed as inhibition of agonist-induced inositol phosphate accumulation at 1 uM; assay type: functional, cell-based; parameters: scale not given: the % may be the effect or the level left
In short: (§5)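 Human V1a receptor in stably transfected CHO cells, seeded at 80000 cells/well overnight. Cells were preincubated 10 min at 37 °C with ligand (10 fM–100 μM, ≤1% final DMSO), then challenged with 2 nM AVP for 30 min. IP1 was read by IP-One HTRF. K_inact was derived by Cheng–Prusoff-type correction using AVP K_act 1.20 nM. Fixed-concentration lines are % inhibition, n = 2.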
Target sequence in this assay (P37288 whole entry, looked up): as the sequence (P37288 whole entry) above

[12] = biological target: T4, Vasopressin V2 receptor; test: Activity at human vasopressin V2 receptor expressed in CHO cells assessed as inhibition of agonist-induced cAMP accumulation at 1 uM; assay type: functional, cell-based
[13] = biological target: T4, Vasopressin V2 receptor; test: Activity at human vasopressin V2 receptor expressed in CHO cells by cAMP dynamic 2 assay
[14] = biological target: T2, Oxytocin receptor (Homo sapiens); test: Activity at human oxytocin receptor expressed in CHO cells assessed as inhibition of agonist-induced inositol phosphate accumulation at 10 uM; assay type: functional, cell-based; parameters: scale not given: the % may be the effect or the level left
[15] = biological target: T4, Vasopressin V2 receptor; test: Activity at human vasopressin V2 receptor expressed in CHO cells assessed as inhibition of agonist-induced cAMP accumulation at 10 uM; assay type: functional, cell-based; parameters: Activity: scale not given: the % may be the effect or the level left
[16] = biological target: T3, Vasopressin V1a receptor; test: Activity at human vasopressin V1a receptor expressed in CHO cells assessed as inositol phosphate accumulation up to 100 uM; assay type: functional, cell-based; in short: as §3
Target sequence in this assay (P37288 whole entry, looked up): as the sequence (P37288 whole entry) above

[17] = biological target: T4, Vasopressin V2 receptor; test: Activity at human vasopressin V2 receptor expressed in CHO cells assessed as cAMP accumulation up to 100 uM; assay type: functional, cell-based; in short: as §4
[18] = biological target: T3, Vasopressin V1a receptor; test: Activity at human vasopressin V1a receptor expressed in CHO cells assessed as inhibition of agonist-induced inositol phosphate accumulation at 10 uM; assay type: functional, cell-based; parameters: scale not given: the % may be the effect or the level left; in short: as §5
Target sequence in this assay (P37288 whole entry, looked up): as the sequence (P37288 whole entry) above

[19] = biological target: T3, Vasopressin V1a receptor; test: Activity at human vasopressin V1a receptor expressed in CHO cells assessed as inhibition of agonist-induced inositol phosphate accumulation at 100 uM; assay type: functional, cell-based; parameters: scale not given: the % may be the effect or the level left; in short: as §5
Target sequence in this assay (P37288 whole entry, looked up): as the sequence (P37288 whole entry) above

[20] = biological target: T4, Vasopressin V2 receptor; test: Activity at human vasopressin V2 receptor expressed in CHO cells assessed as inhibition of agonist-induced cAMP accumulation at 100 uM; assay type: functional, cell-based; parameters: scale not given: the % may be the effect or the level left
[21] = biological target: T4, Vasopressin V2 receptor; test: Activity at human vasopressin V2 receptor expressed in CHO cells assessed as cAMP accumulation at 10 uM; assay type: functional, cell-based; in short: as §4
[22] = biological target: T2, Oxytocin receptor (Homo sapiens); test: Activity at human oxytocin receptor expressed in CHO cells assessed as inositol phosphate accumulation up to 10 uM; assay type: functional, cell-based
In short: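 CHO cells stably expressing human OT receptor, seeded 80000 cells/well overnight at 37 °C. Ligands 10 fM to 100 μM (≤1% DMSO) in IP-One stimulation buffer, 30 min at 37 °C with 5% CO₂. IP₁ read by HTRF at 665/620 nm. EC50 (K_act) from sigmoidal curves; Emax as % of 1 μM OT maximum. Triplicate wells, ≥3 experiments.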

[23] = biological target: T2, Oxytocin receptor (Homo sapiens); test: Activity at human oxytocin receptor expressed in CHO cells assessed as inositol phosphate accumulation; assay type: functional, cell-based; in short: as §2
[24] = biological target: T3, Vasopressin V1a receptor; test: Activity at human vasopressin V1a receptor expressed in CHO cells assessed as inhibition of agonist-induced inositol phosphate accumulation; assay type: functional, cell-based; in short: as §5
Target sequence in this assay (P37288 whole entry, looked up): as the sequence (P37288 whole entry) above

[25] = biological target: T2, Oxytocin receptor (Homo sapiens); test: Activity at human oxytocin receptor expressed in CHO cells assessed as inhibition of agonist-induced inositol phosphate accumulation at 1 uM; assay type: functional, cell-based; parameters: scale not given: the % may be the effect or the level left

SMILES | Ki [1] [nM] | Kinact [3] [nM] | Ki [5] [nM] | Activity [6] | Ki [7] [nM] | Kact [8] [nM] | Emax [9] [%] | Activity [12] | Activity [14] | Kinact [24] [nM] | Activity [25] [%] | Activity [11] | other results
CN1CCCN(C(=S)[C@@H]2CCCN2C(=O)NCc2ccc(C(=O)N3Cc4cccn4Cc4ccccc43)c(Cl)c2)CC1 | > 5000 | – | > 5000 | – | > 5000 | – | – | – | 17% | – | – | – | Activity [15]: 25%; Activity [16]: inactive; Activity [17]: inactive; Activity [18]: 7%; Activity [19]: 92%; Activity [20]: 94%; Activity [21]: 13%
Cc1cc(C(=O)N2CCC(N3C(=O)OCc4ccccc43)CC2)ccc1CNC(=O)N1CCC[C@H]1C(=S)N1CCCN(C)CC1 | 245 | 383 | > 5000 | inactive | – | – | – | inactive | – | – | – | inactive | Activity [9]: inactive; Activity [22]: inactive
Cc1cc(C(=O)N2Cc3cnn(C)c3Nc3ccccc32)ccc1CNC(=O)N(C)C | > 5000 | – | 170 | inactive | > 1000 | – | 16 | – | inactive | 134 | 30 | – | –

More lines, main results first:

Ki [1] [nM] | Kinact [3] [nM] | Ki [5] [nM] | Activity [6] | Ki [7] [nM] | Kact [8] [nM] | Emax [9] [%] | Activity [12] | Activity [14] | Kinact [24] [nM] | Activity [25] [%] | SMILES | Activity [11] | other results
199 | 488 | 344 | inactive | 50 | 9.5 | 75 | inactive | – | – | – | Cc1ccn(-c2ccc(C(=O)N3Cc4cccn4Cc4ccccc43)c(Cl)c2)n1 | 33% | Activity [2]: inactive; EC50 [4]: 125 nM; EC50 [10]: 465 nM; EC50 [13]: 39.9 nM
17 | 69 | 27 | inactive | 29 | 8.4 | 94 | inactive | – | 13 | – | Cc1ccn(-c2ccc(C(=O)N3Cc4cnn(C)c4Nc4ccccc43)c(Cl)c2)n1 | – | Activity [23]: inactive
> 1000 | – | 167 | inactive | > 1000 | – | 20 | – | inactive | 187 | 37 | Cc1cc(C(=O)N2Cc3cnn(C)c3Nc3ccccc32)ccc1CNC(=O)N1CCCC1 | – | Kinact [12]: inactive

Reference: ChEMBL document CHEMBL1156912, “Subtlety of the structure-affinity and structure-efficacy relationships around a nonpeptide oxytocin receptor agonist” (J Med Chem, 2010)
